Data published in ChEMBL document CHEMBL1124759, “Fluoronaphthyridines and quinolones as antibacterial agents. 2. Synthesis and structure-activity relationships of new 1-tert-butyl 7-substituted derivatives” (J Med Chem, 1990).
Converted amounts (≈) assume the structure as drawn.

Legend:
Escherichia coli [1] = assay: In vitro minimum inhibitory concentration (MIC) against Escherichia coli A 15119 at 37 degrees C for 18 h.; assay type: functional
Procedure, shortened: (§1)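 Two-fold serial broth dilution in nutrient broth. Inoculum adjusted to 10^6 cfu/mL. Compounds tested from 0.0005 to 250 µg/mL.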

Enterococcus faecium = assay: In vitro minimum inhibitory concentration (MIC) against Enterococcus faecium A 24885 at 37 degrees C for 18 h.; assay type: functional; procedure, shortened: as §1
Serratia marcescens = assay: In vitro minimum inhibitory concentration (MIC) against Serratia marcescens A 20019 at 37 degrees C for 18 hr; assay type: functional; procedure, shortened: as §1
Pseudomonas aeruginosa [2] = assay: In vitro minimum inhibitory concentration (MIC) against Pseudomonas aeruginosa A 9843 at 37 degree C for 18 h; assay type: functional; procedure, shortened: as §1
Enterococcus faecalis = assay: In vitro minimum inhibitory concentration (MIC) against Enterococcus faecalis A 9808 at 37 degrees C for 18 h.; assay type: functional; procedure, shortened: as §1
Klebsiella pneumoniae [3] = assay: In vitro minimum inhibitory concentration (MIC) against Klebsiella pneumoniae A 9664 at 37 degrees C for 18 h.; assay type: functional; procedure, shortened: as §1
Morganella morganii = assay: In vitro minimum inhibitory concentration (MIC) against Morganella morganii A 15153 at 37 degrees C for 18 h.; assay type: functional; procedure, shortened: as §1
Enterobacter cloacae [4] = assay: In vitro minimum inhibitory concentration (MIC) against Enterobacter cloacae A 9656 at 37 degrees Celsius for 18 h.; assay type: functional; procedure, shortened: as §1
Staphylococcus aureus [5] = assay: In vitro minimum inhibitory concentration (MIC) against Staphylococcus aureus Smith A 9537 at 37 degrees C for 18 hr; assay type: functional; procedure, shortened: as §1
Mus musculus [6] = assay: Dose to protect 50% of mice from lethal infection after intravenous administration; assay type: functional
Canis familiaris [7] = species: Canis familiaris; settings: dog, in vivo, po, 25 mg/kg
in vivo = settings: dog, urine, po, 25 mg/kg
Klebsiella pneumoniae [8] = assay: Efficacy on systematic infections against Klebsiella pneumoniae A 9664 after oral administration in mice; assay type: functional; settings: read-out: PD50
Procedure, shortened: (§2)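 Mice given compound orally after lethal systemic infection. Read-out is the oral dose protecting 50% of mice from death (PD50), reported in mg/kg.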

Klebsiella pneumoniae [9] = assay: In vitro minimum inhibitory concentration (MIC) against Klebsiella pneumoniae A 9664 at 37 degrees C for 18 h; assay type: functional; procedure, shortened: as §1
Escherichia coli [10] = assay: Efficacy on systematic infections against Escherichia coli A 15119 after oral administration in mice; assay type: functional; settings: read-out: PD50; procedure, shortened: as §2
Canis familiaris [11] = assay: in vivo; settings: dog, po, 25 mg/kg
Canis familiaris [12] = assay: in vivo; settings: dog, po, 25 mg/kg; remark: listed apart in the source
Enterobacter cloacae [13] = assay: (§3) In vitro minimum inhibitory concentration (MIC) against Enterobacter cloacae A 9656 at 37 degrees C for 18 h.; assay type: functional
[14] = (§4) Tested for aqueous solubility; settings: aqueous medium
Mus musculus [15] = assay: Dose to protect 50% of mice from lethal infection after peroral administration.; assay type: functional; settings: po; procedure, shortened: as §2
Pseudomonas aeruginosa [16] = assay: Efficacy on systematic infections against Pseudomonas aeruginosa A 9843 after oral administration in mice; assay type: functional; settings: read-out: PD50; procedure, shortened: as §2
Staphylococcus aureus [17] = assay: Efficacy on systematic infections against Staphylococcus aureus A 9537 after oral administration in mice; assay type: functional; settings: read-out: PD50; procedure, shortened: as §2
Pseudomonas aeruginosa [18] = assay: In vitro minimum inhibitory concentration (MIC) against Pseudomonas aeruginosa A 9843 at 37 degrees C for 18 h; assay type: functional; procedure, shortened: as §1
Enterobacter cloacae [19] = assay: as §3; assay type: functional; procedure, shortened: as §1; remark: listed apart in the source
Escherichia coli [20] = assay: In vitro minimum inhibitory concentration (MIC) against Escherichia coli A 15119 at 37 degrees Celsius for 18 h.; assay type: functional; procedure, shortened: as §1
[21] = as §4; assay type: physicochemical; settings: aqueous medium; read-out: S
Procedure, shortened: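 An excess of solid was shaken overnight in water for injection at isoelectric pH. The mixture was filtered, and the filtrate was diluted and quantified by HPLC with UV detection.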

Klebsiella pneumoniae [22] = assay: In vitro minimum inhibitory concentration (MIC) […] A 9664 at 37 degrees Celsius for 18 h.; assay type: functional; procedure, shortened: as §1
Enterobacter cloacae [23] = assay: In vitro minimum inhibitory concentration (MIC) against Enterobacter cloacae A 9656 at 37 degree C for 18 h.; assay type: functional; procedure, shortened: as §1

Row | SMILES | MIC (Escherichia coli [1]) [µg/mL] | MIC (Enterococcus faecium) [µg/mL] | MIC (Serratia marcescens) [µg/mL] | MIC (Pseudomonas aeruginosa [2]) [µg/mL] | MIC (Enterococcus faecalis) [µg/mL] | MIC (Klebsiella pneumoniae [3]) [µg/mL] | MIC (Morganella morganii) [µg/mL] | MIC (Staphylococcus aureus [5]) [µg/mL] | MIC (Enterobacter cloacae [13]) [µg/mL] | MIC (Pseudomonas aeruginosa [18]) [µg/mL] | also measured
1 | CCNC1CCN(c2nc3c(cc2F)c(=O)c(C(=O)O)cn3C(C)(C)C)C1 (configuration not stated) | 0.06 (≈ 0.159 µM) | 4 (≈ 10.6 µM) | 1 (≈ 2.66 µM) | 4 (≈ 10.6 µM) | 0.13 (≈ 0.345 µM) | 0.06 (≈ 0.159 µM) | 1 (≈ 2.66 µM) | 0.06 (≈ 0.159 µM) | – | – | MIC (Enterobacter cloacae [4]): 0.25 µg/mL (≈ 0.664 µM)
2 | CC(C)(C)n1cc(C(=O)O)c(=O)c2cc(F)c(N3C[C@H]4C[C@@H]3CN4)nc21 | 0.06 (≈ 0.166 µM) | 1 (≈ 2.77 µM) | 0.06 (≈ 0.166 µM) | 0.25 (≈ 0.694 µM) | 0.13 (≈ 0.361 µM) | – | 0.25 (≈ 0.694 µM) | 0.06 (≈ 0.166 µM) | 0.06 (≈ 0.166 µM) | – | LD50 (Mus musculus [6]): 303 mg/kg; AUC (Canis familiaris [7]): 55000 ng·h/mL; dose excreted (in vivo): 20%; ED50 (Klebsiella pneumoniae [8]): 4.9 mg/kg; MIC (Klebsiella pneumoniae [9]): 0.06 µg/mL (≈ 0.166 µM); ED50 (Escherichia coli [10]): 1.8 mg/kg; Cmax (Canis familiaris [11]): 5600 ng/mL; half-life (Canis familiaris [12]): 4.5 h; solubility [14]: 80 µg/mL (≈ 222 µM); LD50 (Mus musculus [15]): 5000 mg/kg; ED50 (Pseudomonas aeruginosa [16]): 4.7 mg/kg; ED50 (Staphylococcus aureus [17]): 1.6 mg/kg
3 | CC1CN(c2cc3c(cc2F)c(=O)c(C(=O)O)cn3C(C)(C)C)CC(C)N1 (configuration not stated) | – | 8 (≈ 21.3 µM) | 2 (≈ 5.33 µM) | – | 2 (≈ 5.33 µM) | 0.5 (≈ 1.33 µM) | 1 (≈ 2.66 µM) | 0.25 (≈ 0.666 µM) | – | 4 (≈ 10.7 µM) | MIC (Enterobacter cloacae [19]): 0.13 µg/mL (≈ 0.346 µM); MIC (Escherichia coli [20]): 0.13 µg/mL (≈ 0.346 µM)
4 | CC(C)(C)n1cc(C(=O)O)c(=O)c2cc(F)c(N3C[C@H]4C[C@@H]3CN4)cc21.CS(=O)(=O)O | 0.5 | 4 | 0.25 | 0.5 | 2 | – | 2 | 0.5 | 0.25 | – | solubility [21]: 230 µg/mL; MIC (Klebsiella pneumoniae [22]): 0.13 µg/mL
5 | CC1CN(c2nc3c(cc2F)c(=O)c(C(=O)O)cn3C(C)(C)C)CCN1 (configuration not stated) | 0.5 (≈ 1.38 µM) | 2 (≈ 5.52 µM) | 4 (≈ 11 µM) | – | 0.5 (≈ 1.38 µM) | 2 (≈ 5.52 µM) | 4 (≈ 11 µM) | 0.13 (≈ 0.359 µM) | – | 8 (≈ 22.1 µM) | MIC (Enterobacter cloacae [23]): 1 µg/mL (≈ 2.76 µM)
